# Article PMC10644204 (Pharmacology Research & Perspectives, 2023)
# Values joined by “and” are separate entries in the source; they are usually repeats but may differ in a detail not shown here. Equal values may be shown once. Read-outs that look alike come from different tables or passages of the source.
# Key:
# [1] = system: healthy participants; test: Safety assessments; format: in vivo, human
# Summary of the method: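 Part 2 healthy participants confined from Day −2 of period 1 to Day 9 of period 4. […] AEs monitored throughout, recording duration, severity, causality and outcome, alongside safety ECGs, laboratory tests, physical examination and vital signs.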
# [2] = system: dogs; settings: single dose of GSK'254 17 mg kg^−1, cited from earlier work
# [3] = system: HIV‐1; settings: GSK'254 200 mg QD, treatment-naive people living with HIV-1, phase IIa; cited from earlier work
# [4] = GSK'254 200 mg QD, healthy participants, previous studies; cited from earlier work
# [5] = GSK'254 200 mg QD, treatment-naive people living with HIV-1; cited from earlier work
# [6] = system: healthy participants and people living with HIV‐1; settings: short-term administration; cited from earlier work
# [7] = part 2, GSK'254 100 mg (N = 40)
# [8] = part 2, GSK'254 500 mg (N = 40)
smiles,measurement,setting,value
C=C(C)[C@@H]1CC[C@]2(NCCN3CCS(=O)(=O)CC3)CC[C@]3(C)[C@H](CC[C@@H]4[C@@]5(C)CC=C(C6=CC[C@@](CF)(C(=O)O)CC6)C(C)(C)[C@@H]5CC[C@]43C)[C@@H]12 [GSK'254],AE: Gastrointestinal disorders,[1]; [7],1 (3) n (%)
same,AE: General disorders and administration site conditions,[1]; [7],0 n (%)
same,AE: Immune system disorders,[1]; [7],0 n (%)
same,AE: Infections and infestations,[1]; [7],0 n (%)
same,AE: Maculopapular rash,[1]; [7],1 (3) n (%)
same,AE: Medical device site dermatitis,[1]; [7],0 n (%)
same,AE: Nausea,[1]; [7],0 n (%)
same,AE: Nervous system disorders,[1]; [7],0 n (%)
same,AE: Renal and urinary disorders,[1]; [7],0 n (%)
same,AE: Reproductive system and breast disorders,[1]; [7],0 n (%)
same,"AE: Respiratory, thoracic, and mediastinal disorders",[1]; [7],1 (3) n (%)
same,AE: Skin and subcutaneous tissue disorders,[1]; [7],3 (8) n (%)
same,AE: Vessel puncture site pain,[1]; [7],0 n (%)
same,Any AE,[1]; [7],5 (13) n (%)
same,Any drug-related AE,[1]; [7],2 n (%) and 2 (5) n (%)
same,Drug-related AE: Abdominal pain,[1]; [7],0 n (%)
same,Drug-related AE: Acne,[1]; [7],2 (5) n (%)
same,Drug-related AE: Diarrhea,[1]; [7],0 n (%)
same,Drug-related AE: Fatigue,[1]; [7],0 n (%)
same,Drug-related AE: Gastrointestinal disorders,[1]; [7],0 n (%)
same,Drug-related AE: General disorders and administration site conditions,[1]; [7],0 n (%)
same,Drug-related AE: Maculopapular rash,[1]; [7],0 n (%)
same,Drug-related AE: Nausea,[1]; [7],0 n (%)
same,Drug-related AE: Pruritus,[1]; [7],1 (3) n (%)
same,Drug-related AE: Renal and urinary disorders,[1]; [7],0 n (%)
same,Drug-related AE: Skin and subcutaneous tissue disorders,[1]; [7],2 (5) n (%)
same,Drug-related AE: Urinary hesitation,[1]; [7],0 n (%)
same,AE: Abdominal pain,[1]; [8],1 (3) n (%)
same,AE: Acne,[1]; [8],0 n (%)
same,AE: Diarrhea,[1]; [8],6 n (%) and 6 (15) n (%)
same,AE: Gastrointestinal disorders,[1]; [8],7 (18) n (%)
same,AE: General disorders and administration site conditions,[1]; [8],3 (8) n (%)
same,AE: Immune system disorders,[1]; [8],0 n (%)
same,AE: Infections and infestations,[1]; [8],1 (3) n (%)
same,AE: Maculopapular rash,[1]; [8],1 (3) n (%)
same,AE: Medical device site dermatitis,[1]; [8],2 (5) n (%)
same,AE: Nausea,[1]; [8],2 (5) n (%)
same,AE: Nervous system disorders,[1]; [8],1 (3) n (%)
same,AE: Renal and urinary disorders,[1]; [8],0 n (%)
same,AE: Reproductive system and breast disorders,[1]; [8],0 n (%)
same,"AE: Respiratory, thoracic, and mediastinal disorders",[1]; [8],0 n (%)
same,AE: Skin and subcutaneous tissue disorders,[1]; [8],2 (5) n (%)
same,AE: Vessel puncture site pain,[1]; [8],0 n (%)
same,Any AE,[1]; [8],10 (25) n (%)
same,Any drug-related AE,[1]; [8],7 n (%) and 7 (18) n (%)
same,Drug-related AE: Abdominal pain,[1]; [8],1 (3) n (%)
same,Drug-related AE: Acne,[1]; [8],0 n (%)
same,Drug-related AE: Fatigue,[1]; [8],0 n (%)
same,Drug-related AE: Gastrointestinal disorders,[1]; [8],6 (15) n (%)
same,Drug-related AE: General disorders and administration site conditions,[1]; [8],0 n (%)
same,Drug-related AE: Maculopapular rash,[1]; [8],1 (3) n (%)
same,Drug-related AE: Nausea,[1]; [8],2 (5) n (%)
same,Drug-related AE: Pruritus,[1]; [8],0 n (%)
same,Drug-related AE: Renal and urinary disorders,[1]; [8],0 n (%)
same,Drug-related AE: Skin and subcutaneous tissue disorders,[1]; [8],1 (3) n (%)
same,Drug-related AE: Urinary hesitation,[1]; [8],0 n (%)
same,Maximum concentration,[2]; dog,7960 ng/mL
same,QT interval effects,"[2]; dogs, telemetry",minimal QT interval effects were observed in one dog
same,Mean reduction from baseline in HIV-1 RNA,[3],2 log10 copies/mL
same,Geometric mean Cmax,[4],1040 to 1780 ng/mL
same,Geometric mean Cmax,[5],1860 ng/mL
same,Tolerability,[6],generally well tolerated
